Experimental data: ChEMBL document CHEMBL4602724, “Validating the 1,2-Difluoro Motif As a Hybrid Bioisostere of CF3 and Et Using Matrix Metalloproteinases As Structural Probes” (J Med Chem, 2020)

Legend:
Neutrophil collagenase = Neutrophil collagenase (Homo sapiens, UniProt P22894); assay: Inhibition of human active MMP8 using (7-methoxycoumarin-4-yl)acetyl-Pro-Leu-Gly-Leu-(3-(2,4-dinitrophenyl)-L-2,3-diamino-propionyl)Ala-Arg-NH2 as substrate preincubated for 30 mins followed by substrate addition and measured for 10 mins by fluorescence assay
Summary of the method: (§1)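 Human active enzyme at 2 nM was preincubated with compound (10 pM–1 mM) for 30 min at 37 °C in 50 mM Tris·HCl pH 7.5 with 0.2 M NaCl, 5 mM CaCl2, […] ZnSO4 and 0.05% Brij 35. Substrate was then added and fluorescence (ex 330/em 390 nm) followed at 37 °C. Initial 10-min linear rates were plotted against inhibitor concentration. IC50 is the mean of three experiments.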

[1] = target: Matrix metalloproteinase-9 (Homo sapiens, UniProt P14780); assay: Inhibition of human active MMP9 using (7-methoxycoumarin-4-yl)acetyl-Pro-Leu-Gly-Leu-(3-(2,4-dinitrophenyl)-L-2,3-diamino-propionyl)Ala-Arg-NH2 as substrate preincubated for 30 mins followed by substrate addition and measured for 10 mins by fluorescence assay; summary of the method: as §1
[2] = target: 72 kDa type IV collagenase (Homo sapiens, UniProt P08253); assay: Inhibition of human active MMP2 using (7-methoxycoumarin-4-yl)acetyl-Pro-Leu-Gly-Leu-(3-(2,4-dinitrophenyl)-L-2,3-diamino-propionyl)Ala-Arg-NH2 as substrate preincubated for 30 mins followed by substrate addition and measured for 10 mins by fluorescence assay; summary of the method: as §1
Collagenase 3 = Collagenase 3 (Homo sapiens, UniProt P45452); assay: Inhibition of human active MMP13 using (7-methoxycoumarin-4-yl)acetyl-Pro-Leu-Gly-Leu-(3-(2,4-dinitrophenyl)-L-2,3-diamino-propionyl)Ala-Arg-NH2 as substrate preincubated for 30 mins followed by substrate addition and measured for 10 mins by fluorescence assay; summary of the method: as §1

72 kDa type IV collagenase, sequence (P08253 whole entry): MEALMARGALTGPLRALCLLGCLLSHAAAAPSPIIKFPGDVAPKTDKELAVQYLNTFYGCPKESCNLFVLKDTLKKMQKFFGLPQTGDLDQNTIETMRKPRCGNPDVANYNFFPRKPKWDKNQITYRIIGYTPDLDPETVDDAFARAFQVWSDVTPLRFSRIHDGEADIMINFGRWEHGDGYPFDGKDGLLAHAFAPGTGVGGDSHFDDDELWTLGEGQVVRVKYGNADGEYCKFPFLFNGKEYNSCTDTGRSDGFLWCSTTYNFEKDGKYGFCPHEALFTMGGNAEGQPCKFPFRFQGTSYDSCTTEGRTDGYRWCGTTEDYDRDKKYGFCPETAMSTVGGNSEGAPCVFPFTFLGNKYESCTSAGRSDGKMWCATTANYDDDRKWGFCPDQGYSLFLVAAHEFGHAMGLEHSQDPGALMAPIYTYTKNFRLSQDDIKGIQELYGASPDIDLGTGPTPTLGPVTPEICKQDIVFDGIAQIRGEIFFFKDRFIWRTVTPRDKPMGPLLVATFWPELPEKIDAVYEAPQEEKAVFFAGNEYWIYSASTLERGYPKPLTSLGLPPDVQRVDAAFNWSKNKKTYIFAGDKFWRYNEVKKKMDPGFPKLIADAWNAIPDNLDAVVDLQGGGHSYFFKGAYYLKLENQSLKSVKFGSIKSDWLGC
Neutrophil collagenase, sequence (P22894 whole entry): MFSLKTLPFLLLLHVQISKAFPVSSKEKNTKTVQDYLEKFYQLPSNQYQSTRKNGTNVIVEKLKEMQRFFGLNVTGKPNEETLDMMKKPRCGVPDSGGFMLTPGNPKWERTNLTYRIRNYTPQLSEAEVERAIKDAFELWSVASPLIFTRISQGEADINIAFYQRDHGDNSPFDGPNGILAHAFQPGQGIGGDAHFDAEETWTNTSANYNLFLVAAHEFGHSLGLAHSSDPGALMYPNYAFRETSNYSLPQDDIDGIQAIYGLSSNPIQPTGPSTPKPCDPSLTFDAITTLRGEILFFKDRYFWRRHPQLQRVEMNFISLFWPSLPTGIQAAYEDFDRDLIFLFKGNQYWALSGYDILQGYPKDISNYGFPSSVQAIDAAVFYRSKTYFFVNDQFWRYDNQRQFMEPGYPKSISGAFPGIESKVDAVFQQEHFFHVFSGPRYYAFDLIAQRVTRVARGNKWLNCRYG
Matrix metalloproteinase-9, sequence (P14780 whole entry): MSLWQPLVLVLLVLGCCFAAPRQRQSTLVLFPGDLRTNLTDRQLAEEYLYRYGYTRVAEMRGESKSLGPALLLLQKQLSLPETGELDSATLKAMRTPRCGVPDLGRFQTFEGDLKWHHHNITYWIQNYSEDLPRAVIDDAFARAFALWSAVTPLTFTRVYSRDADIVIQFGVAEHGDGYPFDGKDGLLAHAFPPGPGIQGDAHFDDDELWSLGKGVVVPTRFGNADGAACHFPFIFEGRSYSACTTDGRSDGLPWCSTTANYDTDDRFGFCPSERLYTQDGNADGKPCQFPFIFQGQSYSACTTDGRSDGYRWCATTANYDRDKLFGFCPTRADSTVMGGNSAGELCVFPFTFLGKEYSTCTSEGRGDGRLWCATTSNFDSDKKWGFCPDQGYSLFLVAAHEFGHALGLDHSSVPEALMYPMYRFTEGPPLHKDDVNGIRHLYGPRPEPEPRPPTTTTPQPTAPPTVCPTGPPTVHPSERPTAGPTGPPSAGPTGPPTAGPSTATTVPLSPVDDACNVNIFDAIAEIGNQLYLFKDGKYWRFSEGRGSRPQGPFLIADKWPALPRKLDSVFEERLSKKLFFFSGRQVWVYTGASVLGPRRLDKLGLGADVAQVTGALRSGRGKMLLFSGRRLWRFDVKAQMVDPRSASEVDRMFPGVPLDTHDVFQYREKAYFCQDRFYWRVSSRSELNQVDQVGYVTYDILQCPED

**Q.** O=C1NC(=O)C(CCCCCCCC(F)CF)(Cc2ccccc2)C(=O)N1 (stereo not drawn) was tested. Which IC50 (Neutrophil collagenase; read-out: IC50) did it give?
**A.** The IC50 was 180 nM.

**Q.** And the IC50 ([1]; read-out: IC50)?
**A.** The IC50 was 60 nM.

**Q.** What about the IC50 ([2]; read-out: IC50) of the same compound?
**A.** The IC50 was 320 nM.

**Q.** What about the IC50 (Collagenase 3; read-out: IC50) of the same compound?
**A.** Its IC50 is 163 nM.

**Q.** What does the source list for CCCCCCCCCC1(Cc2ccc(OC)cc2)C(=O)NC(=O)NC1=O?
**A.** IC50 (Neutrophil collagenase; read-out: IC50): 84 nM; IC50 ([1]; read-out: IC50): 93 nM; IC50 ([2]; read-out: IC50): 94 nM; IC50 (Collagenase 3; read-out: IC50): 83 nM

**Q.** What does the source list for COc1ccc(CC2(CCCCCCCC(C)C)C(=O)NC(=O)NC2=O)cc1?
**A.** IC50 (Neutrophil collagenase; read-out: IC50): 281 nM; IC50 ([1]; read-out: IC50): 60 nM; IC50 ([2]; read-out: IC50): 207 nM; IC50 (Collagenase 3; read-out: IC50): 225 nM

**Q.** What does the source list for CCCCCCCCCC1(Cc2ccccc2)C(=O)NC(=O)NC1=O?
**A.** IC50 (Neutrophil collagenase; read-out: IC50): 96 nM; IC50 ([1]; read-out: IC50): 5 nM; IC50 ([2]; read-out: IC50): 210 nM; IC50 (Collagenase 3; read-out: IC50): 180 nM

**Q.** With CCCCCCCCC1(Cc2ccc(OC)cc2)C(=O)NC(=O)NC1=O as the compound, how does the IC50 (Neutrophil collagenase; read-out: IC50) read?
**A.** The IC50 was 73 nM.

**Q.** And the IC50 ([1]; read-out: IC50)?
**A.** Its IC50 is 3 nM.

**Q.** What about the IC50 ([2]; read-out: IC50) of the same compound?
**A.** The IC50 was 42 nM.

**Q.** What about the IC50 (Collagenase 3; read-out: IC50) of the same compound?
**A.** The IC50 was 94 nM.

**Q.** Which IC50 (Neutrophil collagenase) does the source give for CC(C)CCCCCCCC1(Cc2ccccc2)C(=O)NC(=O)NC1=O here?
**A.** Its IC50 is “Nd(Insoluble)”.

**Q.** And the IC50 [1]?
**A.** The IC50 was “Nd(Insoluble)”.

**Q.** And the IC50 [2]?
**A.** The IC50 was “Nd(Insoluble)”.

**Q.** What about the IC50 (Collagenase 3) of the same compound?
**A.** Its IC50 is “Nd(Insoluble)”.

**Q.** COc1ccc(CC2(CCCCCCCC(F)CF)C(=O)NC(=O)NC2=O)cc1 (racemic) was tested. Which IC50 (Neutrophil collagenase; read-out: IC50) did it give?
**A.** Its IC50 is 110 nM.

**Q.** And the IC50 ([1]; read-out: IC50)?
**A.** Its IC50 is 26 nM.

**Q.** What about the IC50 ([2]; read-out: IC50) of the same compound?
**A.** The IC50 was 139 nM.

**Q.** And the IC50 (Collagenase 3; read-out: IC50)?
**A.** The IC50 was 64 nM.

**Q.** COc1ccc(CC2(CCCCCCC(F)CF)C(=O)NC(=O)NC2=O)cc1 (stereo not drawn) was tested. Which IC50 (Neutrophil collagenase; read-out: IC50) did it give?
**A.** Its IC50 is 165 nM.

**Q.** And the IC50 ([1]; read-out: IC50)?
**A.** The IC50 was 47 nM.

**Q.** What about the IC50 ([2]; read-out: IC50) of the same compound?
**A.** Its IC50 is 411 nM.

**Q.** And the IC50 (Collagenase 3; read-out: IC50)?
**A.** Its IC50 is 17 nM.

**Q.** For O=C1NC(=O)C(CCCCCCCC(F)(F)F)(Cc2ccccc2)C(=O)N1, which IC50 (Neutrophil collagenase; read-out: IC50) is on record?
**A.** The IC50 was 229 nM.

**Q.** What about the IC50 ([1]; read-out: IC50) of the same compound?
**A.** The IC50 was 52 nM.

**Q.** What about the IC50 ([2]; read-out: IC50) of the same compound?
**A.** The IC50 was 567 nM.

**Q.** What about the IC50 (Collagenase 3; read-out: IC50) of the same compound?
**A.** Its IC50 is 753 nM.

**Q.** For O=C1NC(=O)C(CCCCCCC(F)CF)(Cc2ccccc2)C(=O)N1 (stereo not drawn), which IC50 (Neutrophil collagenase; read-out: IC50) is on record?
**A.** The IC50 was 125 nM.

**Q.** What about the IC50 ([1]; read-out: IC50) of the same compound?
**A.** Its IC50 is 123 nM.

**Q.** What about the IC50 ([2]; read-out: IC50) of the same compound?
**A.** The IC50 was 253 nM.

**Q.** What about the IC50 (Collagenase 3; read-out: IC50) of the same compound?
**A.** The IC50 was 127 nM.

**Q.** How did the IC50 (Neutrophil collagenase; read-out: IC50) turn out when CCCCCCCCC1(Cc2ccccc2)C(=O)NC(=O)NC1=O was run?
**A.** Its IC50 is 157 nM.

**Q.** And the IC50 ([1]; read-out: IC50)?
**A.** Its IC50 is 22 nM.

**Q.** And the IC50 ([2]; read-out: IC50)?
**A.** Its IC50 is 288 nM.

**Q.** What about the IC50 (Collagenase 3; read-out: IC50) of the same compound?
**A.** The IC50 was 214 nM.

**Q.** COc1ccc(CC2(CCCCCCCC(F)(F)F)C(=O)NC(=O)NC2=O)cc1 was tested. Which IC50 (Neutrophil collagenase; read-out: IC50) did it give?
**A.** The IC50 was 187 nM.

**Q.** What about the IC50 ([1]; read-out: IC50) of the same compound?
**A.** The IC50 was 62 nM.

**Q.** And the IC50 ([2]; read-out: IC50)?
**A.** Its IC50 is 209 nM.

**Q.** And the IC50 (Collagenase 3; read-out: IC50)?
**A.** The IC50 was 177 nM.
